Source: PubChem BioAssay (The Scripps Research Institute Molecular Screening Center)
PAFAH1B2 inh – inhibitors of human PAFAH1B2 | 340,000 tested, 1.2% active | AID 492953 | inhibition, % at 3.39 µM | recombinant PAFAH1B2, FP-rhodamine activity probe, fluorescence polarization | P68402;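 active = inhibition above the mean of all tested compounds plus 3 SD, cut at about 24% in these data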
Target sequence (P68402 whole entry, looked up): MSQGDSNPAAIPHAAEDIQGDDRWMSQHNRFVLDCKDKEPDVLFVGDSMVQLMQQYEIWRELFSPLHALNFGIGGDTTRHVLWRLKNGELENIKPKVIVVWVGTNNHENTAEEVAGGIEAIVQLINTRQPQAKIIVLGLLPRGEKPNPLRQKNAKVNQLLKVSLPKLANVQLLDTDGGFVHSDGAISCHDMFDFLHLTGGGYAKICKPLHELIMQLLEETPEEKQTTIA
ARFGAP1 inhibitor – inhibits rat ARF GTPase activating protein 1; inhibition, % at 16.5 µM; Arfgap1-stimulated ARF1 GTP hydrolysis, GDP FP detection; 360,000 tested, 0.26% active; AID 651572; Q62848;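 active = inhibition above a per-plate limit, mean inhibition of low control wells plus 3 SD, cut at about 25% in these data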
Target sequence (Q62848 1-136 limits assumed): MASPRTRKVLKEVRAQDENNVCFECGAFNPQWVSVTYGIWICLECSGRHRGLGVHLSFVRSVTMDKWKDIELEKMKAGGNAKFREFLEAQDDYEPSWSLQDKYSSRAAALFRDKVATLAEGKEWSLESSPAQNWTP
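Assay system: purified rat His6-Arfgap1 residues 1-136 (GAP domain); Reagent: human Δ17 ARF1 bound to GTP; Dosing: 16.5 µM single point, 1.26% DMSO; Times: GTP hydrolysis reaction 2 h at 25 °C; Signal: FP, GDP Alexa 633 tracer displaced from anti-GDP antibody, 620/688 nm; Measure: % inhibition from polarization.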
pPAFAH inh – pPAFAH (human) enzyme inhibition. Q13093. recombinant pPAFAH, FP-rhodamine probe fluorescence polarization. inhibition, % at 3.39 µM. 330,000 tested, 1.5% active;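 active = inhibition above the mean inhibition across the screen plus 3 SD, cut at about 25% in these data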;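 note: inhibitors block binding of the rhodamine activity-based probe so polarization drops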
PAFAH1B3 FP inh – inhibitors of human PAFAH1B3; inhibition, % at 3.39 µM; recombinant PAFAH1B3, FP-rhodamine probe, fluorescence polarization; 340,000 tested, 0.28% active; AID 492972; Q15102;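 active = inhibition above the screen-wide average of all tested compounds plus 3 SD, cut at about 25% in these data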
PAFAH2 inh – inhibitors of human PAFAH2; Q99487; recombinant PAFAH2, FP-rhodamine activity probe, fluorescence polarization; inhibition, % at 3.39 µM; 340,000 tested, 0.99% active; AID 492956;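 active = inhibition above the mean over all tested compounds plus 3 SD, cut at about 30% in these data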;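 note: inhibitors block probe labeling of enzyme so polarization drops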
ASAP1 GAP inh – inhibitors of human ASAP1 ArfGAP activity; Q9ULH1; ASAP1-stimulated ARF1 GTP hydrolysis, GDP FP detection; AID 624377; inhibition, % at 16.5 µM; 360,000 tested, 0.19% active; in the data active = inhibition above about 25%
Target sequence (Q9ULH1 325-724 limits assumed): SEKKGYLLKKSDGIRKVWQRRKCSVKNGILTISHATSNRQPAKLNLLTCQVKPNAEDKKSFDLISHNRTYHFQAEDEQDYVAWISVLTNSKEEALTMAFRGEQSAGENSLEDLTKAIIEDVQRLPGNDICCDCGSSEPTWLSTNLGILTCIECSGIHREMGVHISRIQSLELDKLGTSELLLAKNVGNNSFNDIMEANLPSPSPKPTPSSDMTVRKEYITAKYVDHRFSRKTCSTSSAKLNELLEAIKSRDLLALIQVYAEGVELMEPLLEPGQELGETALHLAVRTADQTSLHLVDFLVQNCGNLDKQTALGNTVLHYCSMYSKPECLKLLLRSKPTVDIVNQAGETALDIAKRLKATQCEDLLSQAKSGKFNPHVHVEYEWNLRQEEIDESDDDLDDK
Numbers stand for hits. Only some compounds are listed: those with a hit (about 2.8% of all), similar ones and a draw of the others.

How did O=C(CSc1ccc(Cl)cc1)OCc1nnc(-c2ccccc2)o1 do in these assays?
PAFAH1B2 inh: 96; ARFGAP1 inhibitor: inactive; pPAFAH inh: 26; PAFAH1B3 FP inh: inactive; PAFAH2 inh: inactive; ASAP1 GAP inh: inactive

Results for O=C(COC(=O)c1ccccc1Br)NC1CCCCCCC1 ?
PAFAH1B2 inh: inactive; ARFGAP1 inhibitor: inactive; pPAFAH inh: 32; PAFAH1B3 FP inh: inactive; PAFAH2 inh: 86; ASAP1 GAP inh: inactive

Results for O=C(CS(=O)(=O)c1cn(Cc2ccc(F)cc2)c2ccccc12)N1CCCCC1 ?
PAFAH1B2 inh: inactive; ARFGAP1 inhibitor: inactive; pPAFAH inh: inactive; PAFAH1B3 FP inh: inactive; PAFAH2 inh: inactive; ASAP1 GAP inh: inactive

What do the screens show for `O=C(CCCN1C(=O)/C(=C/c2cccs2)SC1=S)Nc1cc([N+](=O)[O-])ccc1O`?
PAFAH1B2 inh: inactive; ARFGAP1 inhibitor: inactive; pPAFAH inh: 30; PAFAH1B3 FP inh: inactive; PAFAH2 inh: inactive; ASAP1 GAP inh: inactive

What do the screens show for `CC(O)C(=O)N/N=C/c1cccc2ccccc12` (stereo unspecified)?
PAFAH1B2 inh: inactive; ARFGAP1 inhibitor: inactive; PAFAH1B3 FP inh: inactive; PAFAH2 inh: inactive; ASAP1 GAP inh: inactive

How did O=C(CCCc1ccccc1)Nc1cccc(C(=O)O)c1 do in these assays?
PAFAH1B2 inh: 25; ARFGAP1 inhibitor: inactive; pPAFAH inh: inactive; PAFAH1B3 FP inh: inactive; PAFAH2 inh: inactive; ASAP1 GAP inh: inactive

What do the screens show for `CN1CCN(Cc2c(O)ccc3occ(C(=O)c4ccccc4)c23)CC1`?
PAFAH1B2 inh: inactive; ARFGAP1 inhibitor: inactive; pPAFAH inh: inactive; PAFAH1B3 FP inh: inactive; PAFAH2 inh: inactive; ASAP1 GAP inh: inactive

What do the screens show for `CC(=O)c1ccc(NC(=O)Nc2ccc(NS(=O)(=O)c3ccc(C)cc3)cc2)cc1`?
PAFAH1B2 inh: inactive; ARFGAP1 inhibitor: inactive; pPAFAH inh: inactive; PAFAH1B3 FP inh: inactive; PAFAH2 inh: inactive; ASAP1 GAP inh: inactive

What do the screens show for `CN(C)CCN1CCN(C(c2cc3ccccc3o2)c2nnnn2C(C)(C)C)CC1` (stereo unspecified)?
ARFGAP1 inhibitor: inactive; ASAP1 GAP inh: inactive

How did Cc1cccn2c(=O)c(C=NCc3ccco3)c(Nc3ccc(SC(F)F)cc3)nc12 do in these assays?
PAFAH1B2 inh: inactive; ARFGAP1 inhibitor: inactive; pPAFAH inh: 34; PAFAH1B3 FP inh: inactive; PAFAH2 inh: inactive; ASAP1 GAP inh: inactive

What do the screens show for `O=C(CN1CCN(S(=O)(=O)c2ccc(Cl)cc2)CC1)c1ccc(O)c(O)c1`?
PAFAH1B2 inh: 33; pPAFAH inh: inactive; PAFAH1B3 FP inh: inactive; PAFAH2 inh: inactive

How did COc1ccc(-c2cc(C#N)nc(N3CCNCC3)n2)cc1 do in these assays?
PAFAH1B2 inh: inactive; ARFGAP1 inhibitor: 75; pPAFAH inh: inactive; PAFAH1B3 FP inh: inactive; PAFAH2 inh: inactive; ASAP1 GAP inh: 53

How did N#Cc1c(Nc2ccccc2)c(/C=N/N=C/c2ccccc2)c[nH]c1=O do in these assays?
PAFAH1B2 inh: inactive; ARFGAP1 inhibitor: inactive; pPAFAH inh: inactive; PAFAH1B3 FP inh: inactive; PAFAH2 inh: inactive; ASAP1 GAP inh: inactive

What do the screens show for `COC(=O)c1ccsc1NS(=O)(=O)c1ccccc1`?
PAFAH1B2 inh: inactive; ARFGAP1 inhibitor: inactive; pPAFAH inh: 28; PAFAH1B3 FP inh: inactive; PAFAH2 inh: inactive; ASAP1 GAP inh: inactive

How did COc1ccc(NC(=O)COC(=O)c2ccc(-n3nc(C)cc3C)cc2)cc1OC do in these assays?
PAFAH1B2 inh: inactive; ARFGAP1 inhibitor: inactive; pPAFAH inh: 27; PAFAH1B3 FP inh: inactive; PAFAH2 inh: inactive; ASAP1 GAP inh: inactive

Results for COc1ccccc1/C=C1\S/C(=N/NC(=O)c2cccc(Br)c2)NC1=O ?
PAFAH1B2 inh: inactive; ARFGAP1 inhibitor: inactive; pPAFAH inh: inactive; PAFAH1B3 FP inh: inactive; PAFAH2 inh: 41; ASAP1 GAP inh: inactive

Results for N=c1c(S(=O)(=O)c2ccc(Br)cc2)cc2c(=O)n3ccccc3nc2n1CCN1CCOCC1 ?
PAFAH1B2 inh: 41; ARFGAP1 inhibitor: inactive; PAFAH1B3 FP inh: inactive; PAFAH2 inh: inactive; ASAP1 GAP inh: inactive

What do the screens show for `Cc1ccc2cc(NC(=O)C3(C)CCN3CC(C)C)ccc2n1` (stereo unspecified)?
ARFGAP1 inhibitor: inactive; ASAP1 GAP inh: inactive

Results for COc1ccc(C2CCc3cc4c(cc3C2=NO)OCO4)cc1OC (stereo unspecified) ?
ARFGAP1 inhibitor: inactive; ASAP1 GAP inh: inactive

How did CCC(CC)C(=O)N(C)c1c(C)nc2c(OCc3cccc(Cl)c3)cccn12 do in these assays?
ARFGAP1 inhibitor: inactive; ASAP1 GAP inh: inactive

Results for CCC(C)c1ccc(OCCn2cc(/C=N/NC(=O)CSc3nnc(C)s3)c3ccccc32)cc1 (stereo unspecified) ?
PAFAH1B2 inh: inactive; ARFGAP1 inhibitor: inactive; pPAFAH inh: 26.1; PAFAH1B3 FP inh: inactive; PAFAH2 inh: inactive; ASAP1 GAP inh: inactive

How did O=C([C@H](Cc1ccccc1)NS(=O)(=O)c1ccc(Cl)cc1)N1CC[C@@]2(O)CCCC[C@H]2C1 do in these assays?
PAFAH1B2 inh: 30; ARFGAP1 inhibitor: inactive; pPAFAH inh: inactive; PAFAH1B3 FP inh: inactive; PAFAH2 inh: inactive; ASAP1 GAP inh: inactive

How did Cc1ccnc2nc(C(=O)OCC(=O)Nc3ccc4c(c3)OCCO4)nn12 do in these assays?
PAFAH1B2 inh: inactive; ARFGAP1 inhibitor: inactive; pPAFAH inh: inactive; PAFAH1B3 FP inh: inactive; PAFAH2 inh: inactive; ASAP1 GAP inh: inactive

What do the screens show for `COc1ccc(/C=C2/SC(=O)N(CCC(=O)Nc3ccccc3C(=O)O)C2=S)cc1`?
PAFAH1B2 inh: inactive; ARFGAP1 inhibitor: inactive; pPAFAH inh: inactive; PAFAH1B3 FP inh: inactive; PAFAH2 inh: inactive; ASAP1 GAP inh: inactive

How did O=C(NNS(=O)(=O)c1ccc2ccccc2c1)c1cc(-c2ccccn2)nc2ccccc12 do in these assays?
PAFAH1B2 inh: 26; ARFGAP1 inhibitor: inactive; pPAFAH inh: inactive; PAFAH1B3 FP inh: inactive; PAFAH2 inh: inactive; ASAP1 GAP inh: inactive

Results for CN(C)c1ccc2cc(S(=O)(=O)O)cc(O)c2c1 ?
PAFAH1B2 inh: 38; ARFGAP1 inhibitor: inactive; PAFAH1B3 FP inh: 52; PAFAH2 inh: 38; ASAP1 GAP inh: inactive

What do the screens show for `COc1ccc2[nH]c(C(=O)O)c(CCN3C(=O)c4ccc(C(=O)O)cc4C3=O)c2c1`?
PAFAH1B2 inh: inactive; ARFGAP1 inhibitor: inactive; pPAFAH inh: inactive; PAFAH1B3 FP inh: inactive; PAFAH2 inh: inactive; ASAP1 GAP inh: inactive

What do the screens show for `CSc1ccccc1NC(=O)COC(=O)c1ccccc1O`?
PAFAH1B2 inh: inactive; ARFGAP1 inhibitor: inactive; pPAFAH inh: inactive; PAFAH1B3 FP inh: inactive; PAFAH2 inh: inactive; ASAP1 GAP inh: inactive

Results for O=C(COC(=O)c1ccc(Br)o1)NCc1cccs1 ?
PAFAH1B2 inh: inactive; ARFGAP1 inhibitor: inactive; pPAFAH inh: inactive; PAFAH1B3 FP inh: inactive; PAFAH2 inh: inactive; ASAP1 GAP inh: inactive

What do the screens show for `Cc1ccc(NC(=O)CNC(=O)c2ccc(OC(F)F)cc2)cc1S(=O)(=O)N1CCCCCC1`?
PAFAH1B2 inh: inactive; ARFGAP1 inhibitor: inactive; PAFAH1B3 FP inh: inactive; PAFAH2 inh: inactive; ASAP1 GAP inh: inactive
